From ChEMBL document CHEMBL5303300, “EUbOPEN Chemogenomics Library - Multiplex” (2023)
Values joined by “and” are separate entries in the source; they are usually repeats but may differ in a detail not shown here. Identical values can stand only once.

Columns and labels:
U2OS = assay: Multiplex assay against U2OS; type: toxicity, cell-based; conditions: human, number of replicates 2
How it was run: (§1)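 Phenotypes for tubulin, mitochondrial mass and membrane permeability are expressed as per cents of healthy-nucleus cells. Cells were stained live at seeding with Hoechst33342, BioTracker Green Microtubule Cytoskeleton Dye, MitoTracker Red and Annexin V Alexa Fluor 680, then imaged after compound addition on a CQ1 microscope at 37°C and 5% CO2. Machine-learning gating in CellPathfinder separated Hoechst high-intensity objects from normal cells, divided normal cells by nuclear state (healthy, pyknosed, fragmented) and divided pyknosed cells into mitotic or apoptotic.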

HEK-293T = assay: Multiplex assay against HEK293T; type: toxicity, cell-based; conditions: human, number of replicates 2; how it was run: as §1
[1] = 12 h, 1 µM, compound concentration 1 uM
[2] = 12 h, 10 µM, compound concentration 10 uM
[3] = 24 h, 1 µM, compound concentration 1 uM
[4] = 24 h, 10 µM, compound concentration 10 uM
[5] = 48 h, 1 µM, compound concentration 1 uM
[6] = 48 h, 10 µM, compound concentration 10 uM

## CCc1ncnc(N2CCN(C(C)=O)CC2)c1C#Cc1ccc(N)nc1.Cl.Cl
U2OS; [1]
  Population Apoptotic (%): 100% and 70%
  Population Fragmented Nuclei (%): 19% and 10%
  Population Healthy Nuclei (%): 69% and 80%
  Population Hoechst High Intensity Objects (%): 0%
  Population Membrane Permeable-Phenotype (%): 0%
  Population Mitochondria Different-Phenotype (%): 0%
  Population Normal (%): 100%
  Population Pyknosed Nuclei (%): 11% and 9%
  Population Tubulin-Different-Phenotype (%): 55% and 90%
U2OS; [2]
  Population Apoptotic (%): 50% and 55%
  Population Fragmented Nuclei (%): 18% and 10%
  Population Healthy Nuclei (%): 72%
  Population Hoechst High Intensity Objects (%): 0%
  Population Membrane Permeable-Phenotype (%): 4% and 3%
  Population Mitochondria Different-Phenotype (%): 2% and 4%
  Population Mitotic Cells (%): 50% and 44%
  Population Normal (%): 100% and 99%
  Population Pyknosed Nuclei (%): 9% and 17%
  Population Tubulin-Different-Phenotype (%): 87% and 58%
U2OS; [3]
  Population Apoptotic (%): 55% and 56%
  Population Fragmented Nuclei (%): 9% and 7%
  Population Healthy Nuclei (%): 75% and 82%
  Population Hoechst High Intensity Objects (%): 0%
  Population Membrane Permeable-Phenotype (%): 2% and 0%
  Population Mitochondria Different-Phenotype (%): 2% and 0%
  Population Mitotic Cells (%): 44% and 43%
  Population Normal (%): 100% and 99%
  Population Pyknosed Nuclei (%): 14% and 10%
  Population Tubulin-Different-Phenotype (%): 72% and 90%
U2OS; [4]
  Population Apoptotic (%): 40% and 73%
  Population Fragmented Nuclei (%): 16% and 12%
  Population Healthy Nuclei (%): 67% and 71%
  Population Hoechst High Intensity Objects (%): 0%
  Population Membrane Permeable-Phenotype (%): 4% and 2%
  Population Mitochondria Different-Phenotype (%): 2% and 5%
  Population Mitotic Cells (%): 60% and 26%
  Population Normal (%): 100% and 99%
  Population Pyknosed Nuclei (%): 16%
  Population Tubulin-Different-Phenotype (%): 88% and 60%
U2OS; [5]
  Population Apoptotic (%): 77% and 69%
  Population Healthy Nuclei (%): 72% and 82%
  Population Hoechst High Intensity Objects (%): 0%
  Population Membrane Permeable-Phenotype (%): 0% and 2%
  Population Mitochondria Different-Phenotype (%): 0%
  Population Mitotic Cells (%): 22% and 30%
  Population Normal (%): 100%
  Population Pyknosed Nuclei (%): 12% and 13%
  Population Tubulin-Different-Phenotype (%): 75% and 93%
U2OS; [6]
  Population Apoptotic (%): 70% and 84%
  Population Fragmented Nuclei (%): 16% and 6%
  Population Healthy Nuclei (%): 32% and 66%
  Population Hoechst High Intensity Objects (%): 0%
  Population Membrane Permeable-Phenotype (%): 5% and 4%
  Population Mitochondria Different-Phenotype (%): 5% and 8%
  Population Mitotic Cells (%): 30% and 15%
  Population Normal (%): 100%
  Population Pyknosed Nuclei (%): 50% and 27%
  Population Tubulin-Different-Phenotype (%): 89% and 72%
HEK-293T; [1]
  Population Apoptotic (%): 62% and 67%
  Population Fragmented Nuclei (%): 5% and 4%
  Population Healthy Nuclei (%): 80% and 82%
  Population Hoechst High Intensity Objects (%): 12% and 10%
  Population Membrane Permeable-Phenotype (%): 2% and 0%
  Population Mitochondria Different-Phenotype (%): 40% and 39%
  Population Mitotic Cells (%): 37% and 32%
  Population Normal (%): 87% and 89%
  Population Pyknosed Nuclei (%): 13% and 12%
  Population Tubulin-Different-Phenotype (%): 62% and 57%
  Total Cell Count: 352 and 438
HEK-293T; [2]
  Population Apoptotic (%): 79% and 66%
  Population Fragmented Nuclei (%): 5% and 4%
  Population Healthy Nuclei (%): 77%
  Population Hoechst High Intensity Objects (%): 15% and 9%
  Population Membrane Permeable-Phenotype (%): 0% and 1%
  Population Mitochondria Different-Phenotype (%): 60% and 59%
  Population Mitotic Cells (%): 20% and 33%
  Population Normal (%): 84% and 90%
  Population Pyknosed Nuclei (%): 16% and 17%
  Population Tubulin-Different-Phenotype (%): 80% and 76%
  Total Cell Count: 304 and 297
HEK-293T; [3]
  Population Apoptotic (%): 66% and 56%
  Population Fragmented Nuclei (%): 8% and 11%
  Population Healthy Nuclei (%): 78% and 74%
  Population Hoechst High Intensity Objects (%): 15% and 23%
  Population Membrane Permeable-Phenotype (%): 1%
  Population Mitochondria Different-Phenotype (%): 41% and 42%
  Population Mitotic Cells (%): 33% and 43%
  Population Normal (%): 84% and 76%
  Population Pyknosed Nuclei (%): 12% and 14%
  Population Tubulin-Different-Phenotype (%): 68% and 67%
  Total Cell Count: 305 and 394
HEK-293T; [4]
  Population Apoptotic (%): 72% and 60%
  Population Fragmented Nuclei (%): 3% and 6%
  Population Healthy Nuclei (%): 78% and 74%
  Population Hoechst High Intensity Objects (%): 14%
